In the library only some 3.4% were active in any assay of this set; here they are far more common.
beta cell repl – induces beta-cell replication in MIN6 cells; MIN6 cells proliferation, ATPlite luminescence, 48 h; cells starved in 0.2% serum; 100% = growth in 10% serum; proliferation, % at 10 µM; actives 0.29% (n = 330,000); AID 2380;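 active = compounds whose signal lies at least 3.5 SD above the mean of all wells on their plate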;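 note: 0% = DMSO-treated cells in low-serum medium and 100% = 10% serum control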
HTR2A ag – agonists of mouse serotonin 5-HT2A receptor (HTR2A). P35363. CHO-K1 mHTR2A beta-arrestin complementation, luminescence; percent of 30 µM serotonin response. activation, % at 7.6 µM. actives 0.66% (n = 360,000). AID 624169;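 active = activation above a run cutoff, the mean activation of all tested compounds plus 3 SD, cut at about 14% in these data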;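 note: 0% = plate median of compound wells and 100% = 30 µM serotonin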
Target sequence (P35363 whole entry, looked up): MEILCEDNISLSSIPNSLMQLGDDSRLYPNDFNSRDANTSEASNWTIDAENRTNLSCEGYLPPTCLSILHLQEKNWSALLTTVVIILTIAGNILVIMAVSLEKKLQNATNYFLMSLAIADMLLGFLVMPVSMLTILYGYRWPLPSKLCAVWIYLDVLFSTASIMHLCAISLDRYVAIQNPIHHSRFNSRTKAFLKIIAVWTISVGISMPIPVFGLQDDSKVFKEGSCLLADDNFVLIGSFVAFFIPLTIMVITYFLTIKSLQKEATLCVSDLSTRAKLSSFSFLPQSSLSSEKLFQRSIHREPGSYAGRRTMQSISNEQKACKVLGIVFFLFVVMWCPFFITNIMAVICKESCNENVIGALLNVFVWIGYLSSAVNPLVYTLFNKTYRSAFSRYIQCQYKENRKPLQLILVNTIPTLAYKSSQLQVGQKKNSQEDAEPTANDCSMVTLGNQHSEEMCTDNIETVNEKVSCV
ANO1 activ – activates or potentiates the mouse TMEM16A chloride channel | Q8BHY3 | HEK293 TMEM16A/YFP-H148Q/I152L, iodide quench fluorescence; active compounds read low | B-score at 10 µM | actives 0.3% (n = 340,000) | AID 623877;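 active = fluorescence-ratio B-score plate-corrected deviation score at least 3 library SD below zero, with starting fluorescence score within 5 deviations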;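 note: channel opened by trigger with iodide after compound preincubation; score built on the fluorescence ratio of max minus min over baseline; more negative score means more quench and so TMEM16A activation or potentiation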
TMEM16A inh – blocks the mouse calcium-activated chloride channel TMEM16A | normalized B-score (activity score, 25-100; higher = stronger inhibition) at 10 µM | actives 1.2% (n = 310,000) | HEK293 TMEM16A/YFP iodide influx fluorescence, ionomycin | AID 588511;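 active = ratio plate-corrected score three or more library SD toward inhibition, starting fluorescence score within five deviations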;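 note: score derived from kinetic fluorescence span divided by baseline fluorescence per well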
MC4R antag cAMP – blocks human MC4R cAMP signaling; MC4R-expressing cells, MTII-stimulated cAMP, LANCE TR-FRET; inhibition, % at 6.5 µM; actives 0.48% (n = 360,000);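 active = inhibition above its plate's cutoff, the mean of tested wells on that plate plus 3 SD, cut at about 29% in these data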;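 note: 0% = Melanotan II alone and 100% = Melanotan II plus saturating MCL0020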
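Assay system: U2OS cells stably expressing human melanocortin 4 receptor (MC4R) / Dosing: 6.5 µM / Timing: compound 30 min, challenge 1 h, detection 1 h / Measured by: Eu-cAMP/anti-cAMP TR-FRET, emission 671 nm / Replicates: singlicate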
MC4R ag barr – activates human MC4R beta-arrestin recruitment. P32245. U2OS MC4R beta-arrestin complementation, luminescence; percent of melanotan II response, DMSO zero. activation, % at 8.9 µM. actives 0.98% (n = 360,000). AID 540308;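 active = activation above a per-plate cutoff, the mean activation of sample wells on that plate plus 3 SD, cut at about 8% in these data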
U2OS cAMP counter – U2OS forskolin cAMP inhibition counter-screen; shares compounds with MC4R antag cAMP; parental U2OS, LANCE TR-FRET; inhibition, % at 6.5 µM; actives 26% (n = 1,600);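 active = mean inhibition over triplicates above the low-control well mean plus 3 SD, set per campaign, cut at about 13% in these data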;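 note: signal is single emission at 671 nm which falls as cellular cAMP rises; 0% = forskolin-stimulated wells and 100% = buffer without forskolin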
MC4R antag conf – human MC4R cAMP antagonism confirmation. shares compounds with MC4R antag cAMP. MC4R-expressing cells, MTII-stimulated cAMP, TR-FRET. inhibition, % at 6.5 µM. actives 27% (n = 1,600); in the data active = inhibition above about 29%;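 note: 0% = agonist stimulated wells alone and 100% = agonist stimulated wells plus saturating reference antagonist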
Numbers without * were called inactive.

O=C(NC(=S)NCCC1=CCCCC1)c1ccc(Br)o1 was read as beta cell repl -1.8, HTR2A ag -1.7, ANO1 activ inactive, TMEM16A inh inactive, MC4R antag cAMP -0.2 and MC4R ag barr 0.1.
`COc1ccc(CN(C)S(=O)(=O)c2nnc(NC(=O)c3ccc(C)cc3)s2)cc1OC` gave beta cell repl -3.0, HTR2A ag 6.8, ANO1 activ inactive, TMEM16A inh inactive, MC4R antag cAMP 29.8*, MC4R ag barr -0.9, U2OS cAMP counter 3.7 and MC4R antag conf 22.9.
CCOC(=O)c1cnc2ccc(C)cc2c1Nc1ccc(N2CCOCC2)cc1 was read as beta cell repl 1.1, HTR2A ag 1.5, ANO1 activ inactive, TMEM16A inh inactive, MC4R antag cAMP 30.5*, MC4R ag barr -0.3, U2OS cAMP counter 2.6 and MC4R antag conf 37.8*.
`COC(=O)COc1ccc(S(=O)(=O)N2CCN(c3ccc(F)cc3)CC2)cc1` gave beta cell repl -4.3, HTR2A ag -1.4, ANO1 activ inactive, TMEM16A inh inactive, MC4R antag cAMP 30.8*, MC4R ag barr 2.2, U2OS cAMP counter 15.6* and MC4R antag conf 45.5*.
For CCCN(CC(=O)Nc1ccccc1C)C(=O)C1CCN(S(=O)(=O)c2ccccc2C(F)(F)F)CC1 the results were beta cell repl 0.6, HTR2A ag 0.2, ANO1 activ inactive, TMEM16A inh inactive, MC4R antag cAMP 11.9 and MC4R ag barr -4.9.
`O=C(Cn1ncc(Cl)c(Cl)c1=O)NC1CCCCC1` gave beta cell repl -7.8, HTR2A ag -1.9, ANO1 activ inactive, MC4R antag cAMP 47.2*, MC4R ag barr -0.9, U2OS cAMP counter 28.9* and MC4R antag conf 72.0*.
O=C(C1CC1)N1CCN(Cc2ccccc2)CC1 was read as beta cell repl -0.7, HTR2A ag 4.5, ANO1 activ inactive, TMEM16A inh inactive, MC4R antag cAMP 5.4 and MC4R ag barr -0.2.
`COc1cc([C@@H]2c3cc4c(cc3[C@@H](O[C@@H]3O[C@@H]5CO[C@@H](C)O[C@H]5[C@H](O)[C@H]3O)[C@H]3COC(=O)[C@H]23)OCO4)cc(OC)c1O` gave beta cell repl -8.1, HTR2A ag -2.1, ANO1 activ inactive, TMEM16A inh inactive, MC4R antag cAMP 4.4 and MC4R ag barr -1.4.
For COc1cc(-c2nc3ccc4ccccc4c3c3c2CCC3)cc(OC)c1OC the results were beta cell repl -2.9, HTR2A ag -7.6, ANO1 activ inactive, TMEM16A inh inactive, MC4R antag cAMP 32.2*, MC4R ag barr -0.1, U2OS cAMP counter -0.6 and MC4R antag conf 31.3*.
Screening OC(c1ccc(F)c(F)c1)c1ncc(-c2cccc(C(F)(F)F)c2)[nH]1 (centres undefined) returned HTR2A ag -0.7, MC4R antag cAMP -16.4 and MC4R ag barr 5.3.
CCSc1nc2cc(OC)c(OC)cc2c(=O)n1CCc1ccccc1 was read as beta cell repl -4.1, HTR2A ag -0.4, ANO1 activ inactive, TMEM16A inh inactive, MC4R antag cAMP 13.3 and MC4R ag barr 2.6.
For COc1ccc(S(=O)(=O)N2CCCCCC2)cc1NC(=O)CN1C(=O)CNC1=O the results were beta cell repl -3.3, HTR2A ag 0.6, ANO1 activ inactive, MC4R antag cAMP 13.4 and MC4R ag barr 0.2.
For Oc1ccc(-c2n[nH]c(C(F)(F)F)c2-c2ccccc2)c(O)c1 the results were beta cell repl -5.4, HTR2A ag 14.3, ANO1 activ inactive, TMEM16A inh 100*, MC4R antag cAMP 30.4*, MC4R ag barr 2.8, U2OS cAMP counter 4.3 and MC4R antag conf -3.4.
COCCNC(=O)C(c1ccccc1F)N(C(=O)C(=O)NC1CCCC1)C1CCCCC1 (centres undefined) was read as beta cell repl -1.8, HTR2A ag -2.5, ANO1 activ inactive, TMEM16A inh inactive, MC4R antag cAMP 29.5*, MC4R ag barr -0.7, U2OS cAMP counter -1.2 and MC4R antag conf -5.0.
